High-throughput results (PubChem)
Arr AP2 block – blocks beta-arrestin peptide binding to AP2 adaptin. FITC-arrestin peptide / GST-AP2 beads, flow cytometry; AP2 beta2 appendage carries R879A mutation. inhibition, % at 10 µM. hit rate 0.31% among 340,000;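 active means inhibition above a set limit, near 3 SD of compounds lacking own fluorescence, cut at about 54% in these data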;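 further: plate controls were DMSO wells for no effect and 5 µM unlabelled arrestin peptide for full effect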
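Test system: GST-tagged AP2 beta2-adaptin appendage (R879A) on 4 µm glutathione beads; also added: fluorescein-tagged arrestin peptide at 50 nM final; timing: 12 min plus 1 h, RT; signal: flow cytometry, FL1 (488/535 nm); read-out: percent drop in bead-associated FITC signal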
GalR3 antagonist – blocks the human galanin receptor 3. AID 651719. O60755. inhibition, % at 3 µM. HEK293 GalR3-CNG cAMP membrane potential fluorescence; galR3 body fused to GalR1 C-terminus. hit rate 0.44% among 360,000;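 active means inhibition above the screen-wide average plus 3 SD, cut at about 13% in these data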;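 further: forskolin and galanin both at EC90 stimulate the cells; cAMP rise reported by CNG channel membrane potential dye signal; 0% = forskolin plus galanin with DMSO and 100% = forskolin alone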
GC-B act – GC-B (human) receptor activation; P20594; HEK293-GC-B cells, CNP EC30, cGMP TR-FRET; 0% at EC30 CNP, 100% saturating CNP; hit rate 0.11% among 370,000; AID 1920062; activation, % at 10 µM;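 active means activation at 10 µM reaching about 35% in either raw or pattern-adjusted values, limit read from the data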
Target sequence (P20594 whole entry, looked up): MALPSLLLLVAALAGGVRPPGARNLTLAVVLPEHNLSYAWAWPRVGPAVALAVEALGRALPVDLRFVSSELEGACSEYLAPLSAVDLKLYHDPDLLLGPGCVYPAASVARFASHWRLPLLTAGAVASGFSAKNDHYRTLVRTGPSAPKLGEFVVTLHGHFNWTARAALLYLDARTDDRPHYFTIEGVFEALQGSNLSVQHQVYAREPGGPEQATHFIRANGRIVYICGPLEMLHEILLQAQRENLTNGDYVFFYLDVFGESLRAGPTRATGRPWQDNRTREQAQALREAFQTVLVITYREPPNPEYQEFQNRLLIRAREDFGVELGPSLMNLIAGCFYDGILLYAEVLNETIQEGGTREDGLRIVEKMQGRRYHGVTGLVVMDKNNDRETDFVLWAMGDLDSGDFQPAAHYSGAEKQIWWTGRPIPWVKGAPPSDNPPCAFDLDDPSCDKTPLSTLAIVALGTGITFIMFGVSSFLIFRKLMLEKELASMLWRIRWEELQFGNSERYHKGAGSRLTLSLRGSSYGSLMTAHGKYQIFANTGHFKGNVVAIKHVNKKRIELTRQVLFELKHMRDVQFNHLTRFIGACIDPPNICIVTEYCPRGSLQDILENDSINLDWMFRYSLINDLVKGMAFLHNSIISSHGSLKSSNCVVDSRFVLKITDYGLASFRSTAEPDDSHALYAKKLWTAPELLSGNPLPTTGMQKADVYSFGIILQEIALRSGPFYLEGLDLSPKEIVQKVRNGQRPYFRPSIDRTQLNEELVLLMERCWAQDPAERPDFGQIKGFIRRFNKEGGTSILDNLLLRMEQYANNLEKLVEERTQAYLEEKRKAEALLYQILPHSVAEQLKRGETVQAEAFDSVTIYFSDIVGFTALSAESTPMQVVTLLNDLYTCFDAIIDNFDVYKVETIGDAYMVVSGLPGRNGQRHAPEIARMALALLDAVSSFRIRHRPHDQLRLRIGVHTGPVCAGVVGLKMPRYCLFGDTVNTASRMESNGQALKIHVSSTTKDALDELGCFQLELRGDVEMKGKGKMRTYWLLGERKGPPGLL
NPR1 activator – GC-A (human) enzyme activation. activation, % at 10 µM. hit rate 0.14% among 370,000. HEK293 GC-A cells, cGMP TR-FRET, EC30 ANP; 0% at EC30 ANP, 100% saturating ANP. AID 1671463; in the data active means activation above about 40%
Arr AP2 CP1 – human beta-arrestin and AP2 interaction inhibition, cherry pick. GST-AP2 beads, FITC arrestin peptide binding, flow cytometry; GST-fused beta2-adaptin appendage, R879A mutant. hit rate 2% among 1,300. AID 504908. inhibition, % at 10 µM. shares compounds with Arr AP2 block;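 active means inhibition above a set limit, roughly 3 SD of non-fluorescent compound noise, cut at about 38% in these data; inactive means inhibition at or below that limit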;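 further: loss of bead fluorescence from 50 nM FITC arrestin peptide bound to appendage; 0% = negative control wells and 100% = excess unlabelled arrestin peptide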
GST GSH counter – GST-GSH bead binding interference, counter-screen; shares compounds with Arr AP2 block; GST-fluorescein binding to GSH beads, fluorescence; inhibition, % at 10 µM; hit rate 2% among 1,300; AID 588338;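 active means inhibition above 50%, about 3 SD of the inhibition seen with non-fluorescent compounds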;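 further: fluorescein maleimide labelled GST captured on 4 micron glutathione beads; higher means more loss of bead fluorescence from quenching or blocked binding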
Active calls of the source: *. Only some compounds are listed: those with a hit (about 0.94% of all), similar ones and a draw of the others.

For Cc1ccc(OCCCCn2cnc3ccccc32)cc1 the results were Arr AP2 block -5.5, GalR3 antagonist 9.3, GC-B act 1.1 and NPR1 activator 1.3.
`CN(Cc1ccccc1)C(=O)OCc1cn(Cc2ccccc2F)nn1` gave GC-B act 7.5 and NPR1 activator 5.0.
CCN1/C(=C/c2ccc3cc(C)ccc3[n+]2CC)Sc2ccc3sccc3c21 was read as Arr AP2 block 75.1*, Arr AP2 CP1 42.5* and GST GSH counter 139.7*.
For Cc1cccc2sc(NC(=O)CN(C)S(=O)(=O)c3cccs3)nc12 the results were Arr AP2 block -5.7, GalR3 antagonist 2.0, GC-B act -0.8 and NPR1 activator 42.3*.
COc1ccc(S(=O)(=O)NCCC(=O)N2CCCC2)cc1N(C)S(C)(=O)=O was read as Arr AP2 block 55.9*, GalR3 antagonist -9.3, GC-B act -5.6, NPR1 activator 0.2, Arr AP2 CP1 -1.7 and GST GSH counter -9.9.
`O=C(Nc1cnc2ccccc2c1)C1COc2ccccc2O1` (centres undefined) gave Arr AP2 block 69.4*, GalR3 antagonist -4.5, GC-B act -10.1, NPR1 activator -0.2, Arr AP2 CP1 3.5 and GST GSH counter 2.1.
For O=C1C(Cl)=C(N2CCC(C(=O)O)CC2)C(=O)c2ccccc21 the results were Arr AP2 block 26.5.
O=C(O)C1OC(C(=O)O)C(C(=O)O)C1C(=O)O (centres undefined) was read as Arr AP2 block 57.7*, GalR3 antagonist -7.5, GC-B act 2.1, NPR1 activator 1.5, Arr AP2 CP1 -3.0 and GST GSH counter -2.9.
`COc1ccc2cc(-c3cc(C(=O)OCC(=O)NC4CCS(=O)(=O)C4)c4ccccc4n3)ccc2c1` (centres undefined) gave Arr AP2 block 105.9*, GalR3 antagonist -1.3, GC-B act -9.2, NPR1 activator -5.1, Arr AP2 CP1 59.8* and GST GSH counter 188.1*.
`CN(C)C(=O)c1cc(C(=O)c2ccc(C(F)(F)F)cc2F)c[nH]1` gave Arr AP2 block 61.9*, GalR3 antagonist -2.9, GC-B act 0.7, NPR1 activator 1.4, Arr AP2 CP1 -18.0 and GST GSH counter 1.4.
For CCC(COC)Oc1cc(NCc2ccccc2)c2ncn(C(C)C)c2c1 (centres undefined) the results were Arr AP2 block 5.1, GalR3 antagonist 0.3, GC-B act 57.0* and NPR1 activator 27.7.
`COc1cccc(NC(=O)C2CCCN2C(=O)NC2CCC(C)CC2)c1` (centres undefined) gave GC-B act -2.4 and NPR1 activator -0.4.
Cc1cc(N2CCNC[C@@H]2C)ccc1N1C[C@@H](C)O[C@@H](C)C1 was read as GalR3 antagonist -6.1, GC-B act -0.9 and NPR1 activator -3.6.
Screening COc1ccccc1NC(=O)COC(=O)c1cc2c(s1)CCC2 returned Arr AP2 block 0.3, GalR3 antagonist -3.0, GC-B act -3.3 and NPR1 activator -4.5.
`COC[C@H]1CCCN1c1cccc2c1S(=O)(=O)N1CC[C@@H](C1)O2` gave GC-B act 5.4 and NPR1 activator 0.0.
For COc1ccc(Nc2nnc(-c3ccc4c(c3)OCO4)o2)cc1 the results were GalR3 antagonist -3.8, GC-B act 3.9 and NPR1 activator 3.6.
`O=C(Nc1ccc(F)cc1)OCc1cn(Cc2cccc(C(F)(F)F)c2)nn1` gave GC-B act 3.3 and NPR1 activator -1.6.
Screening CCOc1ccccc1NC(=O)/C(C#N)=C/c1c(C)nn(-c2ccc(F)cc2)c1Cl returned Arr AP2 block 0.6, GalR3 antagonist 0.2, GC-B act -6.4 and NPR1 activator -8.2.
Screening COc1cccc(CNC(=O)Cc2ccc(-c3ccccc3)cc2)c1 returned Arr AP2 block -14.0, GalR3 antagonist -7.4, GC-B act -1.0 and NPR1 activator 4.6.
`CC(C)Cn1c(N)c(C(=O)COC(=O)c2ccccc2Cl)c(=O)n(C)c1=O` gave Arr AP2 block -17.2, GalR3 antagonist -2.8, GC-B act -1.9, NPR1 activator 12.3, Arr AP2 CP1 6.2 and GST GSH counter -2.8.
`CCCc1nc(C)c2c(=O)[nH]c(-c3cc(S(=O)(=O)N4CCN(CC)CC4)ccc3OCC)nn12` gave Arr AP2 block 3.9, GC-B act 64.6* and NPR1 activator 52.7*.
For CC(=O)Nc1c(C)nn(-c2ccc([N+](=O)[O-])cc2)c1C the results were Arr AP2 block 54.0*, GalR3 antagonist -0.6, GC-B act 6.3, NPR1 activator 3.8, Arr AP2 CP1 -3.4 and GST GSH counter -10.4.
`O=C(C1CCN(S(=O)(=O)c2cc(Cl)ccc2Cl)CC1)N1CCOCC1` gave Arr AP2 block 56.0*, GalR3 antagonist -8.5, GC-B act -1.2, NPR1 activator -0.8, Arr AP2 CP1 -1.9 and GST GSH counter -5.9.
Screening CC(C)OC(=O)[C@@H](Cc1ccccc1)N[C@H](/C=C/c1ccccc1)[C@@H](O)Cc1ccccc1 returned GalR3 antagonist 1.6, GC-B act -1.6 and NPR1 activator -3.4.
O=C(C1CCCN1S(=O)(=O)c1ccc(Br)s1)N1CCc2ccccc2C1 (centres undefined) was read as GC-B act -8.6 and NPR1 activator -3.7.
Screening c1ccc(Nc2cccc(Nc3ccccc3)n2)cc1 returned Arr AP2 block 61.3*, GalR3 antagonist -1.9, GC-B act -0.5, NPR1 activator -2.7, Arr AP2 CP1 19.7 and GST GSH counter 5.9.
Screening COc1cc([N+](=O)[O-])cc2sc(NC(C)=O)nc12 returned Arr AP2 block 13.1, GalR3 antagonist -6.3, GC-B act 2.5 and NPR1 activator 35.2.
Cc1nc2ccc(NC(=S)NC3CCCCC3)cc2nc1C was read as Arr AP2 block 54.9*, GalR3 antagonist -3.4, GC-B act 6.5, NPR1 activator 3.2, Arr AP2 CP1 1.1 and GST GSH counter -6.6.
`Clc1ccc(OCCSc2ncccn2)c(Br)c1` gave Arr AP2 block -11.1, GalR3 antagonist -0.2, GC-B act -0.3 and NPR1 activator 48.6*.
CCNC(=O)N(CC)C[C@H]1N[C@@](C)(C(=O)OC)[C@H]2C(=O)N(Cc3ccccc3)C(=O)[C@@H]12 was read as Arr AP2 block -7.0, GalR3 antagonist -6.8, GC-B act 1.3 and NPR1 activator 0.9.
For Cc1ccc(C(=O)N2CCC(C(=O)c3ccc(F)cc3)CC2)cc1 the results were Arr AP2 block 58.1*, GalR3 antagonist -7.8, GC-B act 0.1, NPR1 activator 2.6, Arr AP2 CP1 -0.3 and GST GSH counter -5.2.
Screening CC12CCC(=O)N1C(C(=O)Nc1nc(-c3ccc(F)c(F)c3)cs1)CS2 (centres undefined) returned Arr AP2 block 26.4, GalR3 antagonist -4.2, GC-B act 2.5 and NPR1 activator 42.9*.
